From ChEMBL document CHEMBL3046143, “Occurrence and distribution of organochlorine pesticides (OCPs) in tomato (Lycopersicon esculentum) crops from organic production” (J Agric Food Chem, 2003)
Where a name gives a salt, the structure may show the parent alone.

Experiments:
Leaf [1] = experiment: Drug uptake in Solanum lycopersicum (tomato) leaves after 60 to 151 days post germination by GC-ECD analysis; format: ADME
Outline: (§1)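 Organically grown tomatoes: seeded October 2000 in a pine-needle-enriched plot (period 1), transplanted in November to an unamended plot (periods 2–3), harvested March 2001. Tissues were blender-homogenized and analyzed by GC-ECD on a 30 m SPB-5 capillary column, with helium carrier at 1.5 mL/min. Quantified against external OCP standards as mean ng/g dry wt; LODs were 0.12–0.4 ng/g dry wt; samples were run in duplicate.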

Root [2] = experiment: Drug uptake in Solanum lycopersicum (tomato) root after 60 to 151 days post germination by GC-ECD analysis; format: ADME; outline: as §1
Leaf [3] = experiment: Drug uptake in Solanum lycopersicum (tomato) leaves after 1 to 15 days post germination by GC-ECD analysis; format: ADME; outline: as §1
Fruit [4] = experiment: Drug uptake in Solanum lycopersicum (tomato) fruit peel after 60 to 151 days post germination by GC-ECD analysis; format: ADME; outline: as §1
Fruit [5] = experiment: Drug uptake in Solanum lycopersicum (tomato) fruit flesh after 60 to 151 days post germination by GC-ECD analysis; format: ADME; outline: as §1
Leaf [6] = experiment: Drug uptake in Solanum lycopersicum (tomato) leaves after 16 to 59 days post germination by GC-ECD analysis; format: ADME; outline: as §1
Root [7] = experiment: Drug uptake in Solanum lycopersicum (tomato) root after 1 to 15 days post germination by GC-ECD analysis; format: ADME; outline: as §1
Root [8] = experiment: Drug uptake in Solanum lycopersicum (tomato) root after 16 to 59 days post germination by GC-ECD analysis; format: ADME; outline: as §1
Stem [9] = experiment: Drug uptake in Solanum lycopersicum (tomato) stem after 1 to 15 days post germination by GC-ECD analysis; format: ADME; outline: as §1
[10] = Root bioconcentration factor assessed as compound concentration in tomato plant dry mass to compound concentration in soil dry mass after 1 to 15 days post germination
Outline: (§2)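 Root bioconcentration factor is the mean OCP concentration in tomato roots divided by the mean concentration in bulk soil, both on a dry weight basis. Both matrices were analyzed by GC-ECD with external standard quantification. Period 1 was in a pine-needle-enriched seedbed plot and periods 2–3 in an unamended transplant plot. Soil water content was measured by oven drying at 110 °C.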

[11] = Root bioconcentration factor assessed as compound concentration in tomato plant dry mass to compound concentration in soil dry mass after 16 to 59 days post germination; outline: as §2
Stem [12] = experiment: Drug uptake in Solanum lycopersicum (tomato) stem after 16 to 59 days post germination by GC-ECD analysis; format: ADME; outline: as §1
Stem [13] = experiment: Drug uptake in Solanum lycopersicum (tomato) stem after 60 to 151 days post germination by GC-ECD analysis; format: ADME; outline: as §1
[14] = Root bioconcentration factor assessed as compound concentration in tomato plant dry mass to compound concentration in soil dry mass after 60 to 151 days post germination; outline: as §2
[15] = Octanol-water partition coefficient, log KOW of the compound; format: physicochemical; conditions: read-out: log KOW

O=S1OC[C@@H]2[C@H](CO1)[C@@]1(Cl)C(Cl)=C(Cl)[C@]2(Cl)C1(Cl)Cl (stereo partly drawn) [ALPHA-ENDOSULFAN] gave a Drug uptake (Leaf [1]) of 3.5 ng/g, a Drug uptake (Root [2]) of 0.3 ng/g and a Drug uptake (Leaf [3]) of 1 ng/g. The Drug uptake (Fruit [4]) was 12.3 ng/g, the Drug uptake (Fruit [5]) was 4.5 ng/g and the Drug uptake (Leaf [6]) was 1.5 ng/g. The Drug uptake (Root [7]) was 0.8 ng/g, the Drug uptake (Root [8]) was 1.3 ng/g and the Drug uptake (Stem [9]) was 1.2 ng/g. It also gave a Ratio [10] of 10, a Ratio [11] of 18.6 and a Drug uptake (Stem [12]) of 0.9 ng/g. For the same molecule, the Drug uptake (Stem [13]) was 0.9 ng/g, the Ratio [14] was 4.3 and the logP [15] was under 4.
Molecule Cl[C@H]1[C@H](Cl)[C@H](Cl)[C@@H](Cl)[C@H](Cl)[C@H]1Cl [ALPHA-HEXACHLOROCYCLOHEXANE] has a Drug uptake (Leaf [1]) of 0.6 ng/g, a Drug uptake (Root [2]) of 1.3 ng/g and a Drug uptake (Leaf [3]) of 1.2 ng/g. It also gave a Drug uptake (Fruit [4]) of 1.4 ng/g, a Drug uptake (Fruit [5]) of 7.4 ng/g and a Drug uptake (Leaf [6]) of 0.8 ng/g. For the same molecule, the Drug uptake (Root [7]) was 1.9 ng/g, the Drug uptake (Root [8]) was 0.4 ng/g and the Drug uptake (Stem [9]) was 1.7 ng/g. It also gave a Ratio [10] of 9.5, a Ratio [11] of 4 and a Drug uptake (Stem [12]) of 1.1 ng/g. It also gave a Drug uptake (Stem [13]) of 1.3 ng/g, a Ratio [14] of 13 and a logP [15] of under 4.
O=S1OC[C@@H]2[C@H](CO1)[C@]1(Cl)C(Cl)=C(Cl)[C@]2(Cl)C1(Cl)Cl (stereo partly drawn) [BETA-ENDOSULFAN] showed a Drug uptake (Leaf [1]) of 3.3 ng/g, a Drug uptake (Root [2]) of 0.9 ng/g and a Drug uptake (Leaf [3]) of 1.1 ng/g. For the same molecule, the Drug uptake (Fruit [4]) was 10.8 ng/g, the Drug uptake (Fruit [5]) was 6.6 ng/g and the Drug uptake (Leaf [6]) was 2.9 ng/g. It also gave a Drug uptake (Root [7]) of 2 ng/g, a Drug uptake (Root [8]) of 0.9 ng/g and a Drug uptake (Stem [9]) of 1.1 ng/g. The Ratio [10] was 50, the Ratio [11] was 15 and the Drug uptake (Stem [12]) was 3.2 ng/g. It also gave a Drug uptake (Stem [13]) of 1.6 ng/g, a Ratio [14] of 15 and a logP [15] of under 4.
Cl[C@H]1[C@H](Cl)[C@@H](Cl)[C@H](Cl)[C@@H](Cl)[C@@H]1Cl [BETA-HEXACHLOROCYCLOHEXANE] gave a Drug uptake (Leaf [1]) of 1.6 ng/g, a Drug uptake (Root [2]) of 1.2 ng/g and a Drug uptake (Leaf [3]) of 4.2 ng/g. For the same molecule, the Drug uptake (Fruit [4]) was 1.5 ng/g, the Drug uptake (Fruit [5]) was 5.4 ng/g and the Drug uptake (Leaf [6]) was 2.2 ng/g. The Drug uptake (Root [7]) was 3.7 ng/g, the Drug uptake (Root [8]) was 1.1 ng/g and the Drug uptake (Stem [9]) was 8.9 ng/g. The Ratio [10] was 9.2, the Ratio [11] was 2.7 and the Drug uptake (Stem [12]) was 4.2 ng/g. For the same molecule, the Drug uptake (Stem [13]) was 2.1 ng/g, the Ratio [14] was 3 and the logP [15] was under 4.
With Clc1ccc(C(c2ccc(Cl)cc2)C(Cl)(Cl)Cl)cc1 [CHLOROPHENOTHANE] the Drug uptake (Leaf [1]) was 2.3 ng/g, the Drug uptake (Root [2]) was 7.3 ng/g and the Drug uptake (Leaf [3]) was 8.9 ng/g. The Drug uptake (Fruit [4]) was 8.8 ng/g, the Drug uptake (Fruit [5]) was 29.2 ng/g and the Drug uptake (Leaf [6]) was 8.24 ng/g. For the same molecule, the Drug uptake (Root [7]) was 19.2 ng/g, the Drug uptake (Root [8]) was 2.5 ng/g and the Drug uptake (Stem [9]) was 9.4 ng/g. It also gave a Ratio [10] of 2.6, a Drug uptake (Stem [12]) of 10.5 ng/g and a Drug uptake (Stem [13]) of 6.8 ng/g. The logP [15] was over 6.
Cl[C@H]1[C@H](Cl)[C@@H](Cl)[C@H](Cl)[C@@H](Cl)[C@H]1Cl [DELTA-HEXACHLOROCYCLOHEXANE] showed a Drug uptake (Leaf [1]) of 1.2 ng/g, a Drug uptake (Root [2]) of 1.7 ng/g and a Drug uptake (Leaf [3]) of 2.4 ng/g. The Drug uptake (Fruit [4]) was 1.4 ng/g, the Drug uptake (Fruit [5]) was 2.3 ng/g and the Drug uptake (Leaf [6]) was 1.1 ng/g. The Drug uptake (Root [7]) was 3.7 ng/g, the Drug uptake (Root [8]) was 0.8 ng/g and the Drug uptake (Stem [9]) was 4.7 ng/g. The Ratio [10] was 18.5, the Ratio [11] was 0.7 and the Drug uptake (Stem [12]) was 3.6 ng/g. It also gave a Drug uptake (Stem [13]) of 1.6 ng/g, a Ratio [14] of 1.5 and a logP [15] of under 4.
ClC(Cl)=C(c1ccc(Cl)cc1)c1ccc(Cl)cc1 [DICHLORODIPHENYLDICHLOROETHYLENE] gave a Drug uptake (Leaf [1]) of 6 ng/g, a Drug uptake (Root [2]) of 2.4 ng/g and a Drug uptake (Leaf [3]) of 2.8 ng/g. For the same molecule, the Drug uptake (Fruit [4]) was 3.2 ng/g, the Drug uptake (Fruit [5]) was 6.4 ng/g and the Drug uptake (Leaf [6]) was 2.2 ng/g. It also gave a Drug uptake (Root [7]) of 9.1 ng/g, a Drug uptake (Root [8]) of 23.2 ng/g and a Drug uptake (Stem [9]) of 7.4 ng/g. For the same molecule, the Ratio [10] was 5.3, the Drug uptake (Stem [12]) was 8.6 ng/g and the Drug uptake (Stem [13]) was 1.8 ng/g.
With O=S1(=O)OCC2C(CO1)C1(Cl)C(Cl)=C(Cl)C2(Cl)C1(Cl)Cl (stereo not given) [ENDOSULFAN SULFATE] the Drug uptake (Leaf [1]) was 38.2 ng/g, the Drug uptake (Root [2]) was 71.4 ng/g and the Drug uptake (Leaf [3]) was 126.5 ng/g. It also gave a Drug uptake (Fruit [4]) of 80.6 ng/g, a Drug uptake (Fruit [5]) of 305.5 ng/g and a Drug uptake (Leaf [6]) of 48.2 ng/g. For the same molecule, the Drug uptake (Root [7]) was 151.6 ng/g, the Drug uptake (Root [8]) was 21.1 ng/g and the Drug uptake (Stem [9]) was 246.9 ng/g. It also gave a Ratio [10] of 9.2, a Ratio [11] of 1.3 and a Drug uptake (Stem [12]) of 99.7 ng/g. It also gave a Drug uptake (Stem [13]) of 82.1 ng/g, a Ratio [14] of 4.5 and a logP [15] of under 4.
Work on Cl[C@H]1[C@H](Cl)[C@@H](Cl)[C@@H](Cl)[C@H](Cl)[C@H]1Cl [LINDANE] yielded a Drug uptake (Leaf [1]) of 0.9 ng/g, a Drug uptake (Root [2]) of 3.9 ng/g and a Drug uptake (Leaf [3]) of 9.9 ng/g. For the same molecule, the Drug uptake (Fruit [4]) was 2.1 ng/g, the Drug uptake (Fruit [5]) was 14.4 ng/g and the Drug uptake (Leaf [6]) was 4 ng/g. The Drug uptake (Root [7]) was 16.2 ng/g, the Drug uptake (Root [8]) was 4.7 ng/g and the Drug uptake (Stem [9]) was 27.5 ng/g. The Ratio [10] was 12.3, the Ratio [11] was 3.9 and the Drug uptake (Stem [12]) was 9.4 ng/g. For the same molecule, the Drug uptake (Stem [13]) was 4.6 ng/g, the Ratio [14] was 3.2 and the logP [15] was under 4.
